# Measurements gathered from unrelated publications.
# Lines come from different studies, so protocols differ.
# Organism: Plasmodium falciparum
# Effect on: parasite growth
# Technique: SYBR Green
Compound,strain,tested at,time,setting,measurement,result
CCCCCNC[C@@H](O)c1cc(Cl)cc2c1-c1ccc(Cl)cc1C2,W2,,48 h,"drug-resistant strain, blood stage",IC50,8.6 nM
C[C@@H]1CC[C@H]2[C@@H](C)C(=O)O[C@@H]3O[C@@]4(C)CC[C@@H]1[C@]32OO4,DD2,,,"drug-resistant strain, blood stage",IC50,76 nM
O[C@H](CN[C@@H](COCC1CC1)Cc1ccccc1)c1cc(Cl)cc2c1-c1ccc(Cl)cc1C2,W2,,48 h,"drug-resistant strain, blood stage",IC50,5.4 nM
Cc1cc(Nc2ccc(S(F)(F)(F)(F)F)cc2)n2nc(C(C)(F)F)nc2n1,DD2,,,blood stage,EC50,8.5 nM
CCCN(CCc1cccs1)[C@H]1CCc2c(O)cccc2C1,DD2,,48 h,"drug-resistant strain, blood stage",IC50,9270 nM
CCCCCCNCC(O)c1cc(Cl)cc2c1-c1ccc(Cl)cc1C2 (racemic),W2,,48 h,"drug-resistant strain, blood stage",IC50,6 nM
CC(C)C[C@H](NC(=O)[C@H](Cc1ccccc1)NC(=O)c1cnccn1)B(O)O,DD2,,,blood stage,EC50,41 nM
O[C@@H](CNCCCC(F)(F)F)c1cc(Cl)cc2c1-c1ccc(Cl)cc1C2,W2,,48 h,"drug-resistant strain, blood stage",IC50,3.8 nM
Cn1cc2c3c1C(=O)C(NCCc1ccc(O)cc1)=CC3=NCC2,3D7,,,blood stage,IC50,3310 nM
CCN(CC)CCCC(C)Nc1ccnc2cc(Cl)ccc12 (centres unmarked),DD2,,96 h,"drug-resistant strain, blood stage",IC50,75 nM
C[N+]1=C2C=C(N/C=C/c3ccc(O)cc3)C(=O)c3[nH]cc(c32)CC1,DD2,,,blood stage,IC50,498 nM
COCC(=O)N1CCC[C@H](C(=O)NCc2nc(-c3ccc(C#N)cc3)cs2)C1,DD2,,,blood stage,EC50,18 nM
COc1ccccc1C(=O)/C=C/c1cn(Cc2cn(-c3ccnc4cc(Cl)ccc34)nn2)c2ccccc12,3D7,10 µM,,blood stage,inhibition,> 50%
C[N+]1=C2C=C(N)C(=O)c3[nH]cc(c32)CC1,W2,,,blood stage,IC50,681 nM
CC(C)C[C@@H](C=O)NC(=O)[C@H](CC(C)C)NC(=O)[C@H](CC(C)C)NC(=O)OCc1ccccc1,DD2,,,blood stage,EC50,69 nM
O=C1C(NCCc2c[nH]c3ccccc23)=CC2=NCCc3c[nH]c1c32,3D7,,,blood stage,IC50,160 nM
O[C@H](CNCCN1CCN(C(c2ccccc2)c2ccccc2)CC1)c1cc(Cl)cc2c1-c1ccc(Cl)cc1C2,W2,,48 h,"drug-resistant strain, blood stage",IC50,13 nM
Cn1cc2c3c1C(=O)C(N)=CC3=[N+](C)CC2,3D7,,,blood stage,IC50,1140 nM
CCCCCCCNC[C@@H](O)c1cc(Cl)cc2c1-c1ccc(Cl)cc1C2,W2,,48 h,"drug-resistant strain, blood stage",IC50,4.7 nM
Cn1cc2c3c1C(=O)C(N)=CC3=NCC2,DD2,,,blood stage,IC50,3550 nM
O=Cc1cn(Cc2cn(-c3ccnc4cc(Cl)ccc34)nn2)c2ccccc12,3D7,5 µM,,blood stage,inhibition,-4.99%
C[N+]1=C2C=C(NCCc3ccc(O)cc3)C(=O)c3[nH]cc(c32)CC1,DD2,,,blood stage,IC50,28.3 nM
COCC(=O)N1CCC[C@H](C(=O)NCc2nc(-c3ccccc3)cs2)C1,DD2,,,blood stage,EC50,69 nM
